Source: ChEMBL document CHEMBL4814057, “4-4-(Anilinomethyl)-3-[4-(trifluoromethyl)phenyl]-1H-pyrazol-1-ylbenzoic acid derivatives as potent anti-gram-positive bacterial agents” (Eur J Med Chem, 2021)
In brackets after ≈: the same amount, converted by molar mass. Activity calls are given as the source filed them. No cut-off for these calls is given here.

Legend:
Staphylococcus aureus [1] = assay: Antibacterial activity against methicillin resistant Staphylococcus aureus ATCC 700699 persisters assessed as reduction in viability at 2 times MIC measured within 4 hrs by colony counting method; type: functional; details: time hrs <=4
Summary of the method: (§1)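 Stationary-phase S. aureus from overnight CAMHB culture (35 °C, 200 rpm), washed thrice in PBS, diluted to ~5 × 10^8 CFU/ml. Incubated with antibiotic at 35 °C, 200 rpm. Aliquots taken at set times, washed, serially diluted in PBS, drop-plated (6 × 6) on TSA with 5% sheep blood. Colonies counted after 18–20 h at 35 °C. Triplicates.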

Staphylococcus aureus [2] = assay: Bactericidal activity against Staphylococcus aureus ATCC 700699 assessed as reduction bacterial growth at 4X MIC measured after 6 hrs by time-kill kinetic assay; type: functional, organism-based
Summary of the method: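 Log-phase culture diluted to ~5 × 10^6 CFU/ml in warm CAMHB, exposed at 4xMIC, 35 °C. 20 µl samples every 2 h, 10-fold dilutions to 10^-5, 6 × 6 drop plating. CFU/ml counted after 18–24 h at 35 °C; triplicate.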

Enterococcus faecalis [3] = assay: Antibacterial activity against vancomycin-intermediate Enterococcus faecalis ATCC 29212 assessed as bacterial growth inhibition by measuring fold increase in MIC after14 passages by broth dilution method; type: functional, organism-based
Staphylococcus aureus [4] = assay: Antibacterial activity against vancomycin-intermediate susceptible Staphylococcus aureus ATCC 25923 assessed as bacterial growth inhibition by measuring fold increase in MIC between 14 passages by broth dilution method; type: functional
Staphylococcus aureus [5] = assay: Antibiofilm activity against Staphylococcus aureus ATCC 25923 assessed as destruction of biofilm formation at 1 times MIC after 24 hrs by crystal violet staining based assay relative to control; type: functional
Summary of the method: (§2)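 Overnight culture brought to 0.5 McFarland in PBS, diluted 1:100 in CAMHB with 1% glucose. Inhibition: cells plus compound (in DMSO) at 2x, 1x, 0.5xMIC, 24 h at 35 °C, triplicate. Destruction: 24 h biofilm grown without drug, washed, fresh medium with compound, further 24 h. Then washed, dried, 0.1% crystal violet, solubilized in 33% acetic acid, OD 620 nm. Controls are DMSO-only and broth-only wells.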

Staphylococcus aureus [6] = assay: Antibiofilm activity against Staphylococcus aureus ATCC 25923 assessed as inhibition of biofilm formation at 0.5 times MIC after 24 hrs by crystal violet staining based assay relative to control; type: functional, organism-based; summary of the method: as §2
Staphylococcus aureus [7] = assay: Antimicrobial activity against antibiotic-resistant Staphylococcus aureus BM-2312 assessed as bacterial growth inhibitions by CLSI protocol based microdilution method; type: functional
Bacillus subtilis = assay: Antimicrobial activity against Bacillus subtilis ATCC 6623 assessed as bacterial growth inhibitions by CLSI protocol based microdilution method; type: functional
Summary of the method: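 Broth microdilution starting at 50 µg/ml with 2-fold serial dilutions; run in triplicate.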

Staphylococcus aureus [8] = assay: Antimicrobial activity against methicillin-resistant Staphylococcus aureus ATCC 33591 assessed as bacterial growth inhibitions by CLSI protocol based microdilution method; type: functional
Staphylococcus aureus [9] = assay: Antibacterial activity against methicillin resistant Staphylococcus aureus ATCC 700699 persisters assessed as reduction in viability at 4 times MIC measured within 4 hrs by colony counting method; type: functional; details: time hrs <=4; summary of the method: as §1
Staphylococcus aureus [10] = assay: Antibiofilm activity against Staphylococcus aureus ATCC 25923 assessed as destruction of biofilm formation at 2 times MIC after 24 hrs by crystal violet staining based assay relative to control; type: functional; summary of the method: as §2
Staphylococcus aureus [11] = assay: Antibacterial activity against vancomycin-intermediate susceptible Staphylococcus aureus ATCC 25923 assessed as bacterial growth inhibition by measuring fold increase in MIC between 8 passages by broth dilution method; type: functional
Staphylococcus aureus [12] = assay: Antibacterial activity against methicillin resistant Staphylococcus aureus ATCC 700699 persisters assessed as reduction in viability at 16 times MIC by colony counting method; type: functional, organism-based; summary of the method: as §1
Staphylococcus aureus [13] = assay: Antibacterial activity against methicillin resistant Staphylococcus aureus ATCC 700699 persisters assessed as reduction in viability at 8 times MIC measured within 4 hrs by colony counting method; type: functional; details: time hrs <=4; summary of the method: as §1
Staphylococcus aureus [14] = assay: Antimicrobial activity against methicillin-resistant Staphylococcus aureus ATCC 700699 assessed as bacterial growth inhibitions by CLSI protocol based microdilution method; type: functional
Staphylococcus aureus [15] = assay: Antibiofilm activity against Staphylococcus aureus ATCC 25923 assessed as inhibition of biofilm formation at 2 times MIC after 24 hrs by crystal violet staining based assay relative to control; type: functional; parameters: scale not given: the % may be the effect or the level left; summary of the method: as §2
Staphylococcus aureus [16] = assay: Antibiofilm activity against Staphylococcus aureus ATCC 25923 assessed as destruction of biofilm formation at 0.5 times MIC after 24 hrs by crystal violet staining based assay relative to control; type: functional, organism-based; summary of the method: as §2
Enterococcus faecalis [17] = assay: Antibiofilm activity against Enterococcus faecalis ATCC 29212 assessed as inhibition of biofilm formation at 0.5 times MIC after 24 hrs by crystal violet staining based assay relative to control; type: functional; summary of the method: as §2
Enterococcus faecalis [18] = assay: Antimicrobial activity against vancomycin-susceptible Enterococcus faecalis ATCC 29212 assessed as bacterial growth inhibitions by CLSI protocol based microdilution method
Staphylococcus aureus [19] = assay: Antimicrobial activity against methicillin-susceptible Staphylococcus aureus ATCC 25923 assessed as bacterial growth inhibitions by CLSI protocol based microdilution method; type: functional
Enterococcus faecalis [20] = assay: Antibiofilm activity against Enterococcus faecalis ATCC 29212 assessed as inhibition of biofilm formation at 1 times MIC after 24 hrs by crystal violet staining based assay relative to control; type: functional; summary of the method: as §2
Staphylococcus aureus [21] = assay: Antimicrobial activity against methicillin-resistant Staphylococcus aureus ATCC 33592 assessed as bacterial growth inhibitions by CLSI protocol based microdilution method; type: functional
[22] = test system: Staphylococcus epidermidis; assay: Antimicrobial activity against methicillin-resistant Staphylococcus epidermidis ATCC 700296 assessed as bacterial growth inhibitions by CLSI protocol based microdilution method; type: functional
[23] = Selectivity index, ratio of IC50 for cytotoxicity against human HEK-293T cells to MIC of antimicrobial activity against methicillin-resistant Staphylococcus aureus ATCC 700699; type: toxicity, cell-based; details: read-out: Selectivity Index
Summary of the method: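 Ratio of HEK293 IC50 to MIC. HEK293 cells (4000/well, EMEM with 10% FBS, 37 °C, 5% CO2) treated 24 h with a concentration range in DMSO. Resazurin added for 4 h, fluorescence read at ex 560/em 590 nm. IC50 fitted.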

Enterococcus faecium = assay: Antimicrobial activity against vancomycin-resistant Enterococcus faecium ATCC 700221 assessed as bacterial growth inhibitions by CLSI protocol based microdilution method; type: functional
Staphylococcus aureus [24] = assay: Antibacterial activity against vancomycin-intermediate resistant Staphylococcus aureus ATCC 700699 assessed as bacterial growth between 7 passages measured 14 to 21 days by broth dilution method; type: functional, organism-based; details: time 14-21 day
Staphylococcus aureus [25] = assay: Antibacterial activity against vancomycin-intermediate susceptible Staphylococcus aureus ATCC 25923 assessed as bacterial growth inhibition between 7 passages by broth dilution method; type: functional, organism-based
Staphylococcus aureus [26] = assay: Inhibition of DNA synthesis in Staphylococcus aureus ATCC 29213 at 8 times MIC measured by liquid scintillation counter; type: functional
Summary of the method: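 Early-exponential cells in CAMHB added to drug (40x stock) in triplicate, with a no-drug control. After 30 min pre-incubation at room temperature, [3H]thymidine 3.0 µCi/tube (DNA) or [3H]uridine 0.5 µCi/tube (RNA) added for 30 min at room temperature. Stopped with cold TCA, precipitate filtered and washed, then scintillation counted.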

Enterococcus faecalis [27] = assay: Antibacterial activity against vancomycin-intermediate Enterococcus faecalis ATCC 29212 assessed as bacterial growth inhibition by measuring fold increase in MIC after 7 passages by broth dilution method; type: functional, organism-based

SMILES: O=C(O)c1ccc(-n2cc(CNc3cc(Cl)c(F)c(Cl)c3)c(-c3ccc(C(F)(F)F)cc3)n2)cc1
- Activity (Staphylococcus aureus [1]): 1 log10CFU/ml
- Activity (Staphylococcus aureus [2]): Active
- Activity (Enterococcus faecalis [3]): inactive
- fold change (FC) (Staphylococcus aureus [4]): 2
- Activity (Staphylococcus aureus [5]): 55%
- Activity (Staphylococcus aureus [6]): inactive
- MIC (Staphylococcus aureus [7]): 0.78 µg/mL (≈ 1.49 µM)
- MIC (Bacillus subtilis): 0.78 µg/mL (≈ 1.49 µM)
- MIC (Staphylococcus aureus [8]): 0.78 µg/mL (≈ 1.49 µM)
- Activity (Staphylococcus aureus [9]): 1 log10CFU/ml
- Activity (Staphylococcus aureus [10]): 70%
- fold change (FC) (Staphylococcus aureus [11]): 2
- Activity (Staphylococcus aureus [12]): Active
- Activity (Staphylococcus aureus [13]): 1 log10CFU/ml
- MIC (Staphylococcus aureus [14]): 0.78 µg/mL (≈ 1.49 µM)
- Activity (Staphylococcus aureus [15]): > 85%
- Activity (Staphylococcus aureus [16]): inactive
- Activity (Enterococcus faecalis [17]): inactive
- MIC (Enterococcus faecalis [18]): 1.56 µg/mL (≈ 2.98 µM)
- MIC (Staphylococcus aureus [19]): 0.78 µg/mL (≈ 1.49 µM)
- Activity (Enterococcus faecalis [20]): inactive
- MIC (Staphylococcus aureus [21]): 0.78 µg/mL (≈ 1.49 µM)
- MIC [22]: 0.78 µg/mL (≈ 1.49 µM)
- selectivity ratio [23]: 33
- MIC (Enterococcus faecium): 0.78 µg/mL (≈ 1.49 µM)

SMILES: O=C(O)c1cn(C2CC2)c2cc(N3CCNCC3)c(F)cc2c1=O [CIPROFLOXACIN]
- Activity (Staphylococcus aureus [24]): inactive
- Activity (Staphylococcus aureus [25]): inactive
- inhibition (INH) (Staphylococcus aureus [26]): 86.2%
- Activity (Enterococcus faecalis [27]): inactive
